Data reported in ChEMBL document CHEMBL1123193, “The lysine pathway as a target for a new genera of synthetic antibacterial antibiotics?” (1986).
Values after ≈ are worked out from the molar mass of the structure shown.

Tests used:
[1] = system: Citrobacter freundii; test: Minimum inhibitory concentration compared to D-cycloserine, against Citrobacter freundii 55.13; format: functional
How it was run: (§1)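 Agar dilution on Davis and Mingioli solid medium, supplemented with amino acids where needed. MIC taken as the lowest concentration giving complete growth inhibition, expressed in micrograms.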

[2] = system: Escherichia coli; test: Percent of inhibition of diaminopimelic acid decarboxylase at 5 mmol of amino acids, 1.05 mmol/L of labeled meso-DAP, and 32 umol/L of PLP
How it was run: (§2)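 Enzyme was meso-DAP decarboxylase isolated and purified from E. coli ATCC 9637. Inhibition measured as decarboxylation of labeled meso-DAP in the presence of the test amino acid.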

[3] = system: Escherichia coli; test: Percent of inhibition of diaminopimelic acid decarboxylase at 1 mmol of amino acids, 1.05 mmol/L of labeled meso-DAP, and 32 umol/L of PLP; how it was run: as §2
[4] = system: Escherichia coli; test: Percent of inhibition of diaminopimelic acid decarboxylase at 10 mmol of amino acids, 1.05 mmol/L of labeled meso-DAP, and 32 umol/L of PLP; how it was run: as §2
[5] = system: Escherichia coli; test: Minimum inhibitory concentration compared to D-cycloserine, against Escherichia coli ATCC 9637; format: functional; how it was run: as §1
[6] = system: Escherichia coli; test: Minimum inhibitory concentration compared to D-cycloserine, against Escherichia coli DC2; format: functional; how it was run: as §1
[7] = system: Escherichia coli; test: Minimum inhibitory concentration compared to D-cycloserine, against Escherichia coli UB 1005; format: functional; how it was run: as §1
[8] = system: Escherichia coli; test: Minimum inhibitory concentration required for the inhibition of Escherichia coli ATCC 9637; format: functional; how it was run: as §1
[9] = system: Klebsiella pneumoniae; test: Minimum inhibitory concentration compared to D-cycloserine, against Klebsiella pneumoniae 53.153; format: functional; how it was run: as §1
[10] = system: Pseudomonas aeruginosa; test: Minimum inhibitory concentration compared to D-cycloserine, against Pseudomonas aeruginosa A22; format: functional; how it was run: as §1
[11] = system: Providencia alcalifaciens; test: Minimum inhibitory concentration compared to D-cycloserine, against providencia alcalifaciens 58.62; format: functional; how it was run: as §1
[12] = system: Pseudomonas aeruginosa; test: Minimum inhibitory concentration required for the inhibition of Pseudomonas aeruginosa A22; format: functional; how it was run: as §1
[13] = system: Providencia rettgeri; test: Minimum inhibitory concentration compared to D-cycloserine, against Proteus rettgeri 53.100; format: functional; how it was run: as §1
[14] = system: Serratia marcescens; test: Minimum inhibitory concentration compared to D-cycloserine, against Serratia marcescens A 174; format: functional; how it was run: as §1
[15] = system: Serratia liquefaciens; test: Minimum inhibitory concentration compared to D-cycloserine, against Serratia liquefaciens 52.56; format: functional; how it was run: as §1
[16] = Minimum inhibitory concentration compared to D-cycloserine, against Moraxella glucidolytica 52.90; format: functional; how it was run: as §1
[17] = system: Enterobacter cloacae; test: Minimum inhibitory concentration compared to D-cycloserine, against Enterobacter cloacae 60.22
[18] = system: Escherichia coli; test: Compound is evaluated for the growth of Escherichia coli W7 in the liquid medium at 100 ug/mL.; Absence of growth; format: functional, organism-based
[19] = system: Escherichia coli; test: Percent of inhibition of diaminopimelic acid decarboxylase at 1 mmol of amino acid, 1.05 mmol/L of labeled meso-DAP, and 32 umol/L of PLP; how it was run: as §2
[20] = system: Escherichia coli; test: Percent of inhibition of diaminopimelic acid decarboxylase at 2 mmol of amino acid, 1.05 mmol/L of labeled meso-DAP, and 32 umol/L of PLP; how it was run: as §2
[21] = system: Escherichia coli; test: Compound is evaluated for the inhibition of bacterial growth (Escherichia coli ATCC 9637) in the liquid medium at 1 mmol of amino acid; format: functional
How it was run: (§3)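 Davis and Mingioli liquid medium, 4.8 mL, inoculated with 0.2 mL of an 18-h liquid culture of the test organism, with 0.1 mL of compound solution added. Growth followed by absorbance at 660 nm. Percent inhibition calculated after 6 h at 37 °C.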

[22] = system: Escherichia coli; test: Compound is evaluated for the inhibition of bacterial growth (Escherichia coli ATCC 9637) in the liquid medium at 2 mmol of amino acid; format: functional; how it was run: as §3
[23] = system: Escherichia coli; test: Compound is evaluated for the inhibition of bacterial growth (Escherichia coli ATCC 9637) in the liquid medium at 5 mmol of amino acid; format: functional; how it was run: as §3
[24] = system: Pseudomonas aeruginosa; test: Not Plasmodium species; format: functional
[25] = system: Escherichia coli; test: Percent of inhibition of diaminopimelic acid decarboxylase at 5 mmol of amino acid; how it was run: as §2
[26] = system: Escherichia coli; test: Percent of inhibition of diaminopimelic acid decarboxylase at 1 mmol of amino acid; how it was run: as §2
[27] = system: Enterobacter cloacae; test: Minimum inhibitory concentration compared to D-cycloserine, against Enterobacter cloacae 60.22; remark: listed apart in the source
[28] = system: Escherichia coli; test: Percent of inhibition of DAP decarboxylase at 10 mmol of amino acids, 1.05 mmol/L of labeled meso-DAP, and 32 umol/L of PLP; how it was run: as §2
[29] = system: Escherichia coli; test: Compound is evaluated for the growth of Escherichia coli W7 in the presence lysine in liquid medium; Growth is observed; format: functional, organism-based
[30] = system: Escherichia coli; test: Percent of inhibition of v decarboxylase at 1 mmol of amino acids, 1.05 mmol/L of labeled meso-DAP, and 32 umol/L of PLP; how it was run: as §2
[31] = system: Escherichia coli; test: Percent of inhibition of diaminopimelic acid decarboxylase at 2 mmol of amino acids, 1.05 mmol/L of labeled meso-DAP, and 32 umol/L of PLP; how it was run: as §2
[32] = system: Escherichia coli; test: Percent of inhibition of diaminopimelic acid decarboxylase at 5 mmol of amino acid, 1.05 mmol/L of labeled meso-DAP, and 32 umol/L of PLP; how it was run: as §2
[33] = system: Escherichia coli; test: Percent of inhibition of diaminopimelic acid decarboxylase at 10 mmol of amino acid, 1.05 mmol/L of labeled meso-DAP, and 32 umol/L of PLP; how it was run: as §2
[34] = Pseudomonas aeruginosa, read-out: MIC
[35] = Escherichia coli, ATCC 9637, read-out: MIC

C=C(C[C@@H](N)C(=O)O)C[C@@H](N)C(=O)O.C=C(C[C@H](N)C(=O)O)C[C@H](N)C(=O)O
MIC [1]: 8 µg/mL
inhibition [2]: 10%
inhibition [3]: 5%
inhibition [4]: 20%
MIC [5]: 16 µg/mL
MIC [6]: 8 µg/mL
MIC [7]: 8 µg/mL
MIC [8]: 2 µg/mL
MIC [9]: 16 µg/mL
MIC [10]: 32 µg/mL
MIC [11]: 32 µg/mL
MIC [12, 34]: 4 µg/mL
MIC [13]: 64 µg/mL
MIC [14]: 4 µg/mL
MIC [15]: 4 µg/mL
MIC [16]: 8 µg/mL
MIC [17]: 16 µg/mL

NCCCC[C@H](N)C(=O)O
Bacterial growth [18]: Absence of growth

NC(/C=C/CC(N)C(=O)O)C(=O)O (stereo unspecified)
inhibition [19]: 65%
inhibition [20]: 77%
Inhibition [21]: 0%
Inhibition [22]: 0%
Inhibition [23]: 0%

CC(N)(/C=C/CC(N)C(=O)O)C(=O)O (stereo unspecified)
inhibition [19]: 0%
inhibition [20]: 0%
Inhibition [22]: 0%
Inhibition [23]: 0%

N[C@@H]1CONC1=O [CYCLOSERINE]
MIC [1]: 2 µg/mL (≈ 19.6 µM)
MIC [5]: 0.5 µg/mL (≈ 4.9 µM)
MIC [6]: 128 µg/mL (≈ 1250 µM)
MIC [7]: 32 µg/mL (≈ 313 µM)
MIC [8, 35]: 0.25 µg/mL (≈ 2.45 µM)
MIC [9]: 8 µg/mL (≈ 78.4 µM)
MIC [10]: 64 µg/mL (≈ 627 µM)
MIC [11]: 8 µg/mL (≈ 78.4 µM)
MIC [24]: 128 µg/mL (≈ 1250 µM)
MIC [13]: 128 µg/mL (≈ 1250 µM)
MIC [14]: 128 µg/mL (≈ 1250 µM)
MIC [15]: 8 µg/mL (≈ 78.4 µM)
MIC [16]: 128 µg/mL (≈ 1250 µM)
MIC [17]: 2 µg/mL (≈ 19.6 µM)

C[C@@H]1O[C@@H]1P(=O)(O)O [FOSFOMYCIN]
MIC [8, 35]: 16 µg/mL (≈ 116 µM)
MIC [24]: 32 µg/mL (≈ 232 µM)

NC(/C=C(\Cl)CC(N)C(=O)O)C(=O)O (stereo unspecified)
inhibition [25]: 53%
inhibition [26]: 18%
Inhibition [23]: 50%
MIC [8]: > 128 µg/mL

C=C(CC(N)C(=O)O)CC(N)C(=O)O (stereo in doubt; 4) [listing 1 of 2 here]
MIC [1]: 16 µg/mL (≈ 79.1 µM)
MIC [5]: 32 µg/mL (≈ 158 µM)
MIC [6]: 32 µg/mL (≈ 158 µM)
MIC [7]: 2 µg/mL (≈ 9.89 µM)
Inhibition [21]: 90%
Inhibition [22]: 90%
Inhibition [23]: 95%
MIC [8]: 2 µg/mL (≈ 9.89 µM)
MIC [9]: 32 µg/mL (≈ 158 µM)
MIC [10]: 16 µg/mL (≈ 79.1 µM)
MIC [11]: 128 µg/mL (≈ 633 µM)
MIC [12]: 4 µg/mL (≈ 19.8 µM)
MIC [13]: 128 µg/mL (≈ 633 µM)
MIC [14]: 2 µg/mL (≈ 9.89 µM)
MIC [15]: 2 µg/mL (≈ 9.89 µM)
MIC [16]: 16 µg/mL (≈ 79.1 µM)
MIC [27]: 16 µg/mL (≈ 79.1 µM)

C=C(C[C@@H](N)C(=O)O)C[C@H](N)C(=O)O
MIC [1]: 32 µg/mL (≈ 158 µM)
inhibition [2]: 22%
inhibition [28]: 30%
inhibition [3]: 8%
MIC [5]: 32 µg/mL (≈ 158 µM)
MIC [6]: 4 µg/mL (≈ 19.8 µM)
MIC [7]: 2 µg/mL (≈ 9.89 µM)
MIC [8]: 2 µg/mL (≈ 9.89 µM)
MIC [9]: 16 µg/mL (≈ 79.1 µM)
MIC [10]: 16 µg/mL (≈ 79.1 µM)
MIC [11]: 128 µg/mL (≈ 633 µM)
MIC [12, 34]: 4 µg/mL (≈ 19.8 µM)
MIC [13]: 64 µg/mL (≈ 317 µM)
MIC [14]: 4 µg/mL (≈ 19.8 µM)
MIC [15]: 2 µg/mL (≈ 9.89 µM)
MIC [16]: 16 µg/mL (≈ 79.1 µM)
MIC [17]: 16 µg/mL (≈ 79.1 µM)

C=C(CC(N)C(=O)O)CC(N)C(=O)O (stereo in doubt; 4) [listing 2 of 2 here]
inhibition [2]: 15%
inhibition [3]: 5%
inhibition [4]: 30%
Bacterial growth [29]: Growth

CC(N)(CCCC(N)C(=O)O)C(=O)O (stereo unspecified)
inhibition [2]: 35%
inhibition [30]: 8%
inhibition [31]: 18%
Inhibition [21]: 38%
Inhibition [22]: 74%
Inhibition [23]: 90%
MIC [8]: 512 µg/mL (≈ 2510 µM)

C=C(CC(N)C(=O)O)CC(N)C(=O)O (single isomer, unassigned; (-))
MIC ([8]; Escherichia coli, ATCC 9637): 4 µg/mL (≈ 19.8 µM)
MIC [12, 34]: 4 µg/mL (≈ 19.8 µM)

N[C@H](CCC[C@H](N)C(=O)O)C(=O)O
Bacterial growth [18]: Absence of growth

C=C(CC(N)C(=O)O)CC(N)C(=O)O (stereo in doubt; (+)-4)
MIC [8]: 6 µg/mL (≈ 29.7 µM)
MIC [12]: 6 µg/mL (≈ 29.7 µM)

C/C(=C/C(N)C(=O)O)CC(N)C(=O)O (stereo unspecified)
inhibition [2]: 54%
inhibition [3]: 17%
inhibition [4]: 73%
inhibition [31]: 33%
Inhibition [21]: 0%
Inhibition [22]: 0%
Inhibition [23]: 55%

CC(CC(N)C(=O)O)CC(N)C(=O)O (stereo unspecified)
inhibition [32]: 43%
inhibition [19]: 12%
inhibition [33]: 55%
Inhibition [22]: 0%
Inhibition [23]: 0%

CC1(C)S[C@@H]2[C@H](NC(=O)[C@H](N)c3ccccc3)C(=O)N2[C@H]1C(=O)O [AMPICILLIN]
MIC [8, 35]: 5 µg/mL (≈ 14.3 µM)
MIC [24]: 512 µg/mL (≈ 1470 µM)

C/C(=C\C(N)C(=O)O)CC(N)C(=O)O (stereo unspecified)
inhibition [2]: 50%
inhibition [31]: 20%
Inhibition [21]: 0%
Inhibition [22]: 21%
Inhibition [23]: 50%
